Results reported in ChEMBL document CHEMBL4017519, “Development of (4-Cyanophenyl)glycine Derivatives as Reversible Inhibitors of Lysine Specific Demethylase 1” (J Med Chem, 2017).
The source made the active and inactive calls. No cut-off for these calls is given here.

target: T1, Lysine-specific histone demethylase 1A (Homo sapiens, UniProt O60341); experiment: Competitive binding affinity to LSD1 (unknown origin) in presence of tranylcypromine; conditions: not given

Row | Structure (SMILES) | Activity
1 | COc1cc(NS(=O)(=O)c2ccc3c(c2)cc(C)c(=O)n3C)ccc1-n1nc(C)cc1C | inactive

test system: not listed separately; experiment: Efflux ratio of apparent permeability in human Caco2 cells; format: ADME, cell-based; conditions: Caco-2

Row | Structure (SMILES) | efflux ratio
2 | COc1ccc(CN(CC(=O)N2CCC(CN)CC2)c2ccc(C#N)cc2)cc1F | 58
3 | COc1ccc(CN(CC(=O)N2CCC3(CC2)CNC3)c2ccc(C#N)cc2)cc1F | 58

test system: not listed separately; experiment: Apparent permeability across apical to basolateral side in human Caco2 cells; format: ADME, cell-based; conditions: Caco-2

Row | Structure (SMILES) | Papp A→B
4 | COc1ccc(CN(CC(=O)N2CCC(CN)CC2)c2ccc(C#N)cc2)cc1F | 0.26 ×10⁻⁶ cm/s
5 | COc1ccc(CN(CC(=O)N2CCC(N)CC2)c2ccc(C#N)cc2)cc1F | 0.44 ×10⁻⁶ cm/s
6 | Cc1ccc(-c2ncc(OC[C@H]3CCNC3)cc2-c2ccc(C#N)cc2)cc1 | 5.6 ×10⁻⁶ cm/s
7 | COc1ccc(CN(CC(=O)N2CCC3(CC2)CNC3)c2ccc(C#N)cc2)cc1F | 0.09 ×10⁻⁶ cm/s

test system: THP-1; experiment: Induction of apoptosis in human THP1 cells at 10 uM after 4 days by Annexin V-perCP EF710/7AAD double staining based FACS analysis; format: functional, cell-based; conditions: not given
Summary of the method: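 THP-1 cells in liquid culture with 10 μM compound or vehicle for 4 days, then stained with an Annexin V/7-AAD kit per manufacturer and analysed by flow cytometry. Early apoptotic = Annexin V-pos/7-AAD-neg; apoptotic = Annexin V-pos/7-AAD-pos. One-way ANOVA with Dunnett's tests.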

Row | Structure (SMILES) | Activity
8 | Cc1ccc(-c2ncc(OC[C@H]3CCNC3)cc2-c2ccc(C#N)cc2)cc1 | Active
9 | COc1ccc(CN(CC(=O)N2CCC3(CC2)CNC3)c2ccc(C#N)cc2)cc1F | Active

target: T1, Lysine-specific histone demethylase 1A; experiment: Inhibition of N-terminal truncated human LSD1 (151 to 852 residues) expressed in Escherichia coli after 30 mins using histone H3(1-21)K4(Me1) biotin peptide as substrate by TR-FRET assay; conditions: not given

Row | Structure (SMILES) | IC50
10 | Cc1ccc(S(=O)(=O)N(CC(=O)N2CCC(N)CC2)c2ccc(C#N)cc2)cc1 | 7.6 µM
11 | COc1ccc(CN(CC(=O)N2CCC(CN)CC2)c2ccc(C#N)cc2)cc1F | 0.21 µM
12 | COc1cc(NS(=O)(=O)c2ccc3c(c2)CCN3C(C)=O)ccc1-n1nc(C)cc1C | 1.6 µM
13 | N#Cc1ccc(N(CC(=O)N2CCC(N)CC2)Cc2ccccc2)cc1 | 4.1 µM
14 | N#Cc1ccc(N(CC(=O)N2CCC(CN)CC2)Cc2cccc(C(N)=O)c2)cc1 | 1 µM
15 | COc1cc(NS(=O)(=O)c2ccccc2)ccc1-n1nc(C)cc1C | 40 µM
16 | N#Cc1ccc(N(CC(=O)N2CCC(N)CC2)Cc2ccc(C#N)c(F)c2)cc1 | 5.5 µM
17 | COc1ccc(CN(CC(=O)N2CCC(N)CC2)c2ccc(C#N)cc2)cc1F | 0.81 µM
18 | Cc1ccc(S(=O)(=O)N(CC(=O)N2CCC(N(C)C)CC2)c2ccc(C#N)cc2)cc1 | 12.6 µM
19 | CNC1CCN(C(=O)CN(c2ccc(C#N)cc2)S(=O)(=O)c2ccc(C)cc2)CC1 | 7.5 µM
20 | Cc1ccc(S(=O)(=O)N(CC(=O)NC2CCNCC2)c2ccc(C#N)cc2)cc1 | 15.6 µM
21 | COc1cc(N(CC(=O)N2CCC(N)CC2)S(=O)(=O)c2ccc3c(c2)CCN3C(C)=O)ccc1-n1nc(C)cc1C | > 30 µM
22 | Cn1cc2cc(N(CC(=O)N3CCC[C@@H](N)C3)S(=O)(=O)c3ccc(C#N)cc3)ccc2n1 | 30 µM
23 | N#Cc1ccc(N(CC(=O)N2CCC(CN)CC2)Cc2ccc(F)cc2)cc1 | 1.3 µM
24 | COc1cc(NS(=O)(=O)c2ccc3c(c2)cc(C)c(=O)n3C)ccc1-n1nc(C)cc1C | 0.43 µM
25 | COc1ccc(CN(CC(=O)N2CCC3(CC2)CNC3)c2ccc(C#N)cc2)cc1F | 0.083 µM

target: T1, Lysine-specific histone demethylase 1A; experiment: Binding affinity to LSD1 (unknown origin) by SPR analysis; conditions: not given

Row | Structure (SMILES) | Kd
26 | Cc1ccc(S(=O)(=O)N(CC(=O)N2CCC(N)CC2)c2ccc(C#N)cc2)cc1 | 2.6 µM
27 | COc1ccc(CN(CC(=O)N2CCC(CN)CC2)c2ccc(C#N)cc2)cc1F | 0.058 µM
28 | COc1cc(NS(=O)(=O)c2ccc3c(c2)CCN3C(C)=O)ccc1-n1nc(C)cc1C | > 100 µM
29 | N#Cc1ccc(N(CC(=O)N2CCC(N)CC2)Cc2ccccc2)cc1 | 1.1 µM
30 | N#Cc1ccc(N(CC(=O)N2CCC(CN)CC2)Cc2cccc(C(N)=O)c2)cc1 | 0.42 µM
31 | N#Cc1ccc(N(CC(=O)N2CCC(N)CC2)Cc2ccc(C#N)c(F)c2)cc1 | 1.9 µM
32 | COc1ccc(CN(CC(=O)N2CCC(N)CC2)c2ccc(C#N)cc2)cc1F | 0.19 µM
33 | Cc1ccc(S(=O)(=O)N(CC(=O)N2CCC(N(C)C)CC2)c2ccc(C#N)cc2)cc1 | 2.9 µM
34 | CNC1CCN(C(=O)CN(c2ccc(C#N)cc2)S(=O)(=O)c2ccc(C)cc2)CC1 | 2.9 µM
35 | Cc1ccc(S(=O)(=O)N(CC(=O)NC2CCNCC2)c2ccc(C#N)cc2)cc1 | 6.5 µM
36 | COc1cc(N(CC(=O)N2CCC(N)CC2)S(=O)(=O)c2ccc3c(c2)CCN3C(C)=O)ccc1-n1nc(C)cc1C | > 100 µM
37 | Cn1cc2cc(N(CC(=O)N3CCC[C@@H](N)C3)S(=O)(=O)c3ccc(C#N)cc3)ccc2n1 | 9.6 µM
38 | N#Cc1ccc(N(CC(=O)N2CCC(CN)CC2)Cc2ccc(F)cc2)cc1 | 0.46 µM
39 | Cc1ccc(-c2ncc(OC[C@H]3CCNC3)cc2-c2ccc(C#N)cc2)cc1 | 0.009 µM
40 | COc1ccc(CN(CC(=O)N2CCC3(CC2)CNC3)c2ccc(C#N)cc2)cc1F | 0.032 µM

target: T1, Lysine-specific histone demethylase 1A; experiment: Inhibition of LSD1 in human THP1 cells assessed as induction of CD86 expression after 48 hrs by flow cytometric analysis; format: cell-based; conditions: not given

Row | Structure (SMILES) | EC50
41 | COc1ccc(CN(CC(=O)N2CCC(CN)CC2)c2ccc(C#N)cc2)cc1F | 4.1 µM
42 | Cc1ccc(-c2ncc(OC[C@H]3CCNC3)cc2-c2ccc(C#N)cc2)cc1 | 0.3 µM
43 | COc1ccc(CN(CC(=O)N2CCC3(CC2)CNC3)c2ccc(C#N)cc2)cc1F | 0.67 µM

target: T1, Lysine-specific histone demethylase 1A; experiment: Inhibition of LSD1 in human THP1 cells assessed as induction of CD86 expression at 50 uM after 48 hrs by flow cytometric analysis; format: cell-based; conditions: not given
Summary of the method: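 THP-1 AML cells grown in RPMI with 10% FBS and 2 mM L-glutamine, exposed to compound or DMSO vehicle at 50 μM for 48 h at 1×10^5 cells/ml. Cells were pelleted and stained with CD86-PerCP EF710 antibody in phenol red-free RPMI with 5 mM EDTA and 2% BSA for 10 min at 4 °C, then washed and analysed by flow cytometry.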

Row | Structure (SMILES) | inhibition
44 | COc1cc(NS(=O)(=O)c2ccc3c(c2)cc(C)c(=O)n3C)ccc1-n1nc(C)cc1C | inactive

test system: THP-1; experiment: Anticlonogenic activity against human THP1 cells at 10 uM after 7 days; format: functional, cell-based; conditions: not given

Row | Structure (SMILES) | Activity
45 | Cc1ccc(-c2ncc(OC[C@H]3CCNC3)cc2-c2ccc(C#N)cc2)cc1 | Active
46 | COc1ccc(CN(CC(=O)N2CCC3(CC2)CNC3)c2ccc(C#N)cc2)cc1F | Active

test system: MV4-11; experiment: Anticlonogenic activity against human MV4-11 cells at 10 uM after 7 days; format: functional, cell-based; conditions: not given

Row | Structure (SMILES) | Activity
47 | Cc1ccc(-c2ncc(OC[C@H]3CCNC3)cc2-c2ccc(C#N)cc2)cc1 | Active
48 | COc1ccc(CN(CC(=O)N2CCC3(CC2)CNC3)c2ccc(C#N)cc2)cc1F | Active

target: Voltage-gated inwardly rectifying potassium channel KCNH2 (Homo sapiens, UniProt Q12809); experiment: Inhibition of human hERG by patch clamp method; conditions: not given
Sequence (Q12809 whole entry): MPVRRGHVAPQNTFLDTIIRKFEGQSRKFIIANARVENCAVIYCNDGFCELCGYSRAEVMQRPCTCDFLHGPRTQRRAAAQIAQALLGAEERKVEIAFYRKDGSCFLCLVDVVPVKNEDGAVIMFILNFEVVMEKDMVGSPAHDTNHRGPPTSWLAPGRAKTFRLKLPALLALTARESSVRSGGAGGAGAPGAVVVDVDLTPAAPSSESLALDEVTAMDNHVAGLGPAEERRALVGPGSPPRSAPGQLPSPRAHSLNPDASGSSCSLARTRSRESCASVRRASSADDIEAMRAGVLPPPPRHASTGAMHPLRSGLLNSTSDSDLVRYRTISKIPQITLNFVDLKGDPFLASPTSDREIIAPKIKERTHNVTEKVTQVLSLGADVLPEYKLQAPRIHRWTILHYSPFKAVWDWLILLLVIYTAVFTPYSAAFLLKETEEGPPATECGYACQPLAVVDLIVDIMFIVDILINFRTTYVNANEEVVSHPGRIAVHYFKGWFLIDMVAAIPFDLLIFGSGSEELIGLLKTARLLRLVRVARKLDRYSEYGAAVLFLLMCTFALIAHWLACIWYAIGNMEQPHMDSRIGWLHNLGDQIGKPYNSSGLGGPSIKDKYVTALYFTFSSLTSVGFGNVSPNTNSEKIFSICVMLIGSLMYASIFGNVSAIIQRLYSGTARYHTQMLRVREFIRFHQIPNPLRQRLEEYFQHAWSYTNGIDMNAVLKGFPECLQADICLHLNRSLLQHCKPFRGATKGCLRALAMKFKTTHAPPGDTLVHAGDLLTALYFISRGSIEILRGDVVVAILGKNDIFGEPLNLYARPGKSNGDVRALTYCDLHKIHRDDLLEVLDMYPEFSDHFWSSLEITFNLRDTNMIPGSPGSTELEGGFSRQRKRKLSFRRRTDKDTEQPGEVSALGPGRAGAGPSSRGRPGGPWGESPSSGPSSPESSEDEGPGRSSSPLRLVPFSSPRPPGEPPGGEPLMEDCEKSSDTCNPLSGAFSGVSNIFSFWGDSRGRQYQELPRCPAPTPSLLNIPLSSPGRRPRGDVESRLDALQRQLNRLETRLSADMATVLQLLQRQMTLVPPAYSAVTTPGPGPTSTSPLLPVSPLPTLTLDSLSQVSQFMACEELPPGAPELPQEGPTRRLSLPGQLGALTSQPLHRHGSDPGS

Row | Structure (SMILES) | IC50
49 | COc1ccc(CN(CC(=O)N2CCC(CN)CC2)c2ccc(C#N)cc2)cc1F | 12.4 µM
50 | Cc1ccc(-c2ncc(OC[C@H]3CCNC3)cc2-c2ccc(C#N)cc2)cc1 | 3.2 µM
51 | COc1ccc(CN(CC(=O)N2CCC3(CC2)CNC3)c2ccc(C#N)cc2)cc1F | 20.1 µM

species on record: Homo sapiens; experiment: Selectivity ratio of IC50 for human ERG to IC50 for N-terminal truncated human LSD1 (151 to 852 residues) expressed in Escherichia coli; conditions: not given

Row | Structure (SMILES) | Ratio IC50
52 | COc1ccc(CN(CC(=O)N2CCC3(CC2)CNC3)c2ccc(C#N)cc2)cc1F | 30

test system: Liver; experiment: Intrinsic clearance in mouse liver microsomes assessed per […]; format: ADME, microsome; conditions: not given

Row | Structure (SMILES) | CLint
53 | COc1ccc(CN(CC(=O)N2CCC(CN)CC2)c2ccc(C#N)cc2)cc1F | 4.5 µL/min
54 | COc1ccc(CN(CC(=O)N2CCC(N)CC2)c2ccc(C#N)cc2)cc1F | 3.6 µL/min
55 | Cc1ccc(-c2ncc(OC[C@H]3CCNC3)cc2-c2ccc(C#N)cc2)cc1 | 3.43 µL/min
56 | COc1ccc(CN(CC(=O)N2CCC3(CC2)CNC3)c2ccc(C#N)cc2)cc1F | < 1 µL/min

test system: not listed separately; experiment: Half life in mouse liver microsomes; format: ADME, microsome; conditions: not given

Row | Structure (SMILES) | half-life
57 | COc1ccc(CN(CC(=O)N2CCC(CN)CC2)c2ccc(C#N)cc2)cc1F | 5.08 h
58 | COc1ccc(CN(CC(=O)N2CCC(N)CC2)c2ccc(C#N)cc2)cc1F | 6.42 h
59 | Cc1ccc(-c2ncc(OC[C@H]3CCNC3)cc2-c2ccc(C#N)cc2)cc1 | 6.73 h
60 | COc1ccc(CN(CC(=O)N2CCC3(CC2)CNC3)c2ccc(C#N)cc2)cc1F | > 16.7 h
